Screens: PubChem BioAssay, several laboratories
Rows were chosen to be rich in hits. Some 4.8% of all compounds tested hit in one or more screens of this group.
ATG4B inh: inhibitors of human ATG4B cysteine protease; Q9Y4P1; ATG4B cleavage of LC3-PLA2, NBD-HPC fluorescence, 1 h; inhibition, % at 8.33 µM; 0.51% of 340,000 active; AID 504462; in the data active = inhibition above about 40%
Target sequence (Q9Y4P1 whole entry, looked up): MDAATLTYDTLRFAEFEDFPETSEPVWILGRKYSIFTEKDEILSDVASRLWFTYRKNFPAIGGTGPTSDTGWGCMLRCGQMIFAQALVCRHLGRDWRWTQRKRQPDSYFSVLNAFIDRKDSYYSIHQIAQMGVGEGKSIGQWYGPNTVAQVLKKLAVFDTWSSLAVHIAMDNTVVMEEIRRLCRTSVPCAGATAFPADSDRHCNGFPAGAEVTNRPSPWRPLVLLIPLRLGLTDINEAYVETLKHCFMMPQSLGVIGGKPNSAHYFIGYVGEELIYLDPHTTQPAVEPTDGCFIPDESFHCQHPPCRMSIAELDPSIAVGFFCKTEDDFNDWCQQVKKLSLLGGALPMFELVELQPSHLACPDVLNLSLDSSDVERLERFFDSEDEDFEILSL
NALP1 yeast inh: inhibitors of NALP1 inflammasome in yeast | S. cerevisiae NALP1/ASC/caspase-1 growth, X-gal OD620, 72 h | inhibition, % at 10 µM | 0.61% of 280,000 active | AID 2071; in the data active = inhibition mostly above about 24%, no sharp cut-off; inactive = mostly below about 32%
Calb FLC: affects C. albicans growth with fluconazole | C. albicans CaCi-2 (fluconazole-resistant clinical isolate) + fluconazole, Alamar Blue growth, 48 h | growth inhibition, % (no concentration beside the values) | 0.57% of 300,000 active;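 active = growth inhibition above about 58% in most replicates, limit read from the data, passing the limit was not always enough; inconclusive = exactly half the replicates above a set limit; inactive = most replicates below a set limit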;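 also: all wells also contain fluconazole at 8 µg/ml as a sub-toxic cotreatment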
UCH37 DUB inh: inhibitors of human deubiquitinating enzyme UCH37 | purified proteasome/UCH37, Ub-AMC cleavage fluorescence | inhibition, % (test concentration not listed) | 0.33% of 330,000 active;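 active = mean inhibition over replicate wells above about 20%, limit read from the data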
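Material: human UCH37 enzyme supplied as purified proteasome complex. Measure: % inhibition of Ub-AMC cleavage fluorescence. Medium: pH 7.4 Tris-HCl (50 mM) with ovalbumin, ATP-MgCl2, DTT. Times: 30 min preincubation with enzyme, 25 min cleavage at room temperature. Detection: AMC fluorescence intensity at 355/460 nm.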
NLRP3 yeast inh: NALP3 inhibition in yeast | AID 2825 | Yeast reconstituted NLRP3/ASC/caspase-1, beta-gal luminescence, 24 h | 0.39% of 330,000 active | inhibition, % at 10 µM;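 active = inhibition of 50% or more; inactive = inhibition below 50%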
ALR H2O2 inh: blocks human ALR sulfhydryl oxidase activity; P55789; purified ALR, DTT oxidation, H2O2 HRP-luminol luminescence; inhibition, % (test concentration not listed); 3.8% of 290,000 active;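 active = mean replicate inhibition above about 79%, with every replicate also reaching it, limit read from the data; inconclusive = only one of the two criteria met; inactive = mean below limit and not every replicate reaching it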
Target sequence (P55789 whole entry, looked up): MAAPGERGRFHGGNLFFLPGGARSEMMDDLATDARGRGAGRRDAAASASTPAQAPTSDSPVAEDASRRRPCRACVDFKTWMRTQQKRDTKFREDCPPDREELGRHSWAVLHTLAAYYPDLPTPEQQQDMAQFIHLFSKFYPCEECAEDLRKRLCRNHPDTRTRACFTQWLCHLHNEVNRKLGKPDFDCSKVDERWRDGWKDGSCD
Each line names hits and unclear results; the compound was inactive in the other large screens.

Cc1ccccc1NC(=O)CSc1nnc(-c2ccco2)c(-c2ccco2)n1	none (no result: ALR H2O2 inh)
Cc1cc(C(=O)CSc2ccc(F)cc2)cc(C)c1OC(=S)N(C)C	none
CCN(CC)CCCNC(=O)c1cc(-c2ccccc2)c(N2CCCCC2)s1	ALR H2O2 inh 99
Cc1ccc(-c2csc(NC(=O)CSc3nc4ccccc4[nH]3)n2)cc1	none (no result: NLRP3 yeast inh, ALR H2O2 inh)
COC(=O)c1ccc(N2C(=O)CC(SCC(=O)Nc3ccc(OC)cc3)C2=O)cc1 (configuration not stated)	none (no result: NALP1 yeast inh, ALR H2O2 inh)
COc1ccc(SCC(=O)c2cc(C)c(OC(=S)N(C)C)c(C)c2)cc1	ALR H2O2 inh 91.6
Cc1ccc(N2C(=O)CC(SCC(=O)Nc3ccc(S(N)(=O)=O)cc3)C2=O)cc1 (configuration not stated)	ALR H2O2 inh 99
Cc1csc(SCC(=O)Nc2nc(-c3ccccc3)cs2)n1	none (no result: NALP1 yeast inh)
O=C(O)c1cc(-c2c[nH]c3ccccc23)nc2ccc3ccccc3c12	Calb FLC inconclusive, ALR H2O2 inh 91.9 (no result: UCH37 DUB inh)
ON=C1CCCc2ccc(Cl)cc21	none (no result: ATG4B inh, NALP1 yeast inh, Calb FLC, NLRP3 yeast inh, ALR H2O2 inh)
CCNC(=O)C(=O)Nc1ccc([N+](=O)[O-])cc1	none
O=C(NN1C(=O)/C(=C/c2ccc(O)cc2)SC1=S)c1ccccc1O	ALR H2O2 inh 99.4
COc1ccc(C(=O)OCC(=O)c2c(N)n(C)c(=O)n(C)c2=O)cc1OC	none
O=[N+]([O-])c1ccc(CNc2cccc(Cl)c2)s1	none
Cc1ccc(NC(=O)CCC(=O)N/N=C/c2ccc(O)cc2)cc1	ALR H2O2 inh 95 (no result: UCH37 DUB inh)
CC(OC(=O)C1=COCCO1)C(=O)Nc1ccc(Oc2ccccc2)cc1 (configuration not stated)	NALP1 yeast inh 36.1
Cc1nnc(SCC(=O)Nc2ccc(Br)cn2)[nH]c1=O	ALR H2O2 inh 99
O=C(NCCCN1CCN(c2ccccc2)CC1)C1CCCN(c2ncnc3c2nc2n3CCCCC2)C1 (configuration not stated)	ALR H2O2 inh 98.8
Cc1cc(C=NNC(=O)COc2cccc3cccnc23)c(C)n1-c1ccccc1	none (no result: ATG4B inh, NALP1 yeast inh, Calb FLC, NLRP3 yeast inh, ALR H2O2 inh)
CC(=NNC(=O)c1cc(-c2ccncc2)nc2ccccc12)c1ccc(OC(F)F)cc1	none (no result: ATG4B inh, NALP1 yeast inh, Calb FLC, NLRP3 yeast inh, ALR H2O2 inh)
Cc1cccc(-c2nc(CSCC(=O)NCc3cccs3)c(C)o2)c1	ALR H2O2 inh 98.2
O=C(CNC(=O)c1ccc(Br)o1)Nc1ccc(N2CCCCCC2)cc1	none (no result: NALP1 yeast inh, Calb FLC, ALR H2O2 inh)
CN(C)S(=O)(=O)c1ccc(C(=O)N2CCN=C2SCc2cccnc2)cc1	ALR H2O2 inh 98.8
CN(C)c1ccc(NC(=O)CSc2nnc(-c3ccco3)c(-c3ccco3)n2)cc1	none (no result: ALR H2O2 inh)
C=CCn1c(C)cc(C2=NNC(=Nc3ccc(C)cc3)SC2)c1C	UCH37 DUB inh 29.5
CCCn1c(COc2ccc(C(=O)O)cc2)nc2ccccc21	NALP1 yeast inh 42.9 (no result: ALR H2O2 inh)
O=C(CS)Nc1ccc2ccccc2c1	ALR H2O2 inh 97.1 (no result: UCH37 DUB inh, NLRP3 yeast inh)
O=S1(=O)N=C(Nc2ccc(O)cc2)c2ccccc21	ALR H2O2 inh 99
Cn1c(SCC(=O)NCc2ccc3c(c2)OCO3)nc2c(c1=O)SCC2	none
COC(=O)C1CCN(Cc2ccc(OCCCN3CCN(c4ccc([N+](=O)[O-])cc4)CC3)cc2)CC1	NALP1 yeast inh 25.8
CCCOc1ccccc1NC(=O)/C=C/C(N)=O	NALP1 yeast inh 59
Cc1nn(-c2ccccc2)c(Oc2ccc(F)cc2)c1C=Nn1cnnc1	none (no result: ATG4B inh, NALP1 yeast inh, Calb FLC, NLRP3 yeast inh, ALR H2O2 inh)
Cc1c(C(=O)NCc2ccccc2)oc2c1C(=O)CCC2	UCH37 DUB inh 25.2
Cc1ccc(C(=O)CC(=O)c2ccc(C)cc2O)cc1	none (no result: NLRP3 yeast inh)
O=C(NNS(=O)(=O)c1ccc([N+](=O)[O-])cc1)c1ccc2ccccc2c1O	ALR H2O2 inh 98.1
COc1ccc(Cc2c(O)nc(SCC(=O)NC(C)(C)C)[nH]c2=O)cc1	ALR H2O2 inh 84.4
CC(=O)NC(c1ccccc1)c1cc(Cl)c2cccnc2c1O (configuration not stated)	Calb FLC 105
Cc1ccc2nc(C(Cl)(Cl)Cl)nc(NN=Cc3ccncc3)c2c1	none (no result: ATG4B inh, NALP1 yeast inh, Calb FLC, NLRP3 yeast inh, ALR H2O2 inh)
COc1cc(/C=C2\SC(=S)N(NC(=O)c3ccccc3O)C2=O)ccc1O	ALR H2O2 inh 99.0
CCCCC(CCC(=O)O)(C(=O)OCC)c1csc(Nc2ccc(C)cc2)n1 (configuration not stated)	ALR H2O2 inh 99
O=C(NN1C(=O)/C(=C/c2cc([N+](=O)[O-])ccc2O)SC1=S)c1ccccc1O	ALR H2O2 inh 80.8 (no result: ATG4B inh, NALP1 yeast inh, UCH37 DUB inh)
N#Cc1c(-c2ccccc2)cc(-c2ccc(O)cc2)nc1N	ALR H2O2 inh 99
Cn1c[n+](C)cc1C=NO	none (no result: ATG4B inh, NALP1 yeast inh, Calb FLC, NLRP3 yeast inh, ALR H2O2 inh)
CC1CC(=NN2C(=O)CSC2=S)CC(C)(C)C1 (configuration not stated)	none (no result: ATG4B inh, NALP1 yeast inh, Calb FLC, NLRP3 yeast inh, ALR H2O2 inh)
O=C(CON=Cc1ccc(OC(F)F)cc1)NCc1ccco1	none (no result: ATG4B inh, NALP1 yeast inh, Calb FLC, NLRP3 yeast inh, ALR H2O2 inh)
